# Source: PubChem BioAssay (Broad Institute)
# A selection: hits, their analogues and other compounds. The true share with any hit is near 2.6%.
# E-sel inducer: E-selectin induction on HUVECs. P16581. HUVEC E-selectin immunofluorescence imaging; normalized: neutral wells 0, TNF-alpha wells 100. activation, % at 7.58 µM. hit rate 0.37% among 260,000;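 active means mean E-selectin-positive cell signal at least 10% of the positive control, reached in at least 60% of replicates, without over 20% cell loss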
#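 Test system: HUVEC; input: 3,000 HUVEC/well; measured by: immunofluorescence imaging; read-out: % PE-positive cells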
# RAD52 anneal inh: RAD52 (human) annealing inhibition | hit rate 0.46% among 360,000 | inhibition, % at 18.7 µM | recombinant RAD52 DNA annealing, FRET fluorescence;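 active means every replicate showing at least 50% inhibition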
# Target sequence (P43351 whole entry, looked up): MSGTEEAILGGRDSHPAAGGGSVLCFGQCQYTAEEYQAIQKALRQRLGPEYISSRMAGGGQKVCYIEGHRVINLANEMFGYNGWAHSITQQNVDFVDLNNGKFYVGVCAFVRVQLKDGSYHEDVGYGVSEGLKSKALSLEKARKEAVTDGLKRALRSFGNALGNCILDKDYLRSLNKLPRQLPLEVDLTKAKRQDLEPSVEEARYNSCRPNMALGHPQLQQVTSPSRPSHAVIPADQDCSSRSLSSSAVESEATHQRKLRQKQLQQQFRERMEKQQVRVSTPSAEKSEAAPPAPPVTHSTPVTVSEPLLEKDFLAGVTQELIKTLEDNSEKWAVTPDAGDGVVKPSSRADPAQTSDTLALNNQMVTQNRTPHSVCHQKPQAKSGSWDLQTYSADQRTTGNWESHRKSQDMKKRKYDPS
# RAD54 inh: RAD54 (human) branch migration inhibition; AID 602329; inhibition, % at 10.4 µM; RAD54 Holliday junction branch migration, FAM/BHQ fluorescence; Q92698; hit rate 0.14% among 360,000;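 active means mean normalized replicate activity at least 40 and at least half of replicates scoring 40 or more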;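 further: 0% = median of neutral control wells and 100% = median of positive control wells; inhibitors cause a drop in the FAM fluorescence signal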
# AF4-AF9 inh: MLL-AF4/AF9 protein interaction inhibition; AID 651704; AlphaScreen, biotin-AF4 peptide binding to FLAG-AF9; hit rate 0.47% among 350,000; P42568; inhibition, % at 10 µM;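 active means every replicate reaching a set inhibition limit, whatever the replicate mean, cut at about 25% in these data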;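 further: 0% = plate neutral control median and 100% = total signal loss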
# rRNA inh HTS: inhibits bacterial ribosomal RNA function over humanized ribosomes; E. coli WT GFP vs humanized-ribosome RFP mutants, fluorescence, 24 h; active compounds read low; DMSO median 0, no signal -100; GFP signal change (wild-type ribosome), % (no concentration beside the values); hit rate 1.6% among 350,000;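 active means significant combined selectivity score with lowered wild-type GFP, culture density cut under 30%, mutant RFP and density less affected; inactive means any of these conditions unmet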
# GSIS activator: primary screen for activators of insulin secretion dependent on glucose, INS-1E cells, GLuc reporter luminescence | INS-1E GLuc reporter insulin secretion, 2-3 h | activation, % at 16.6 µM | hit rate 0.61% among 370,000;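 active means lowest replicate activation of at least 40%, so every replicate reaches that level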;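 further: 0% = median of neutral control wells and 100% = median of IBMX positive control wells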
# An asterisk follows results filed as active; ? = inconclusive; · = not tested or not shown; ! = not confirmed by another sample.
SMILES,E-sel inducer,RAD52 anneal inh,RAD54 inh,AF4-AF9 inh,rRNA inh HTS,GSIS activator
COc1ccccc1C(=O)Nc1c(C(=O)N(CCN(C)C)Cc2ccco2)oc2ccccc12,·,-5,3,22,-40*,-11
CN(C)CCCNC(=O)C[C@@H]1CC[C@@H](NC(=O)Cc2cccnc2)[C@H](CO)O1,0,-2,-3,-3,3,0
CC(C)NC(=O)N(C)C[C@H]1Oc2ccc(NC(=O)CCC(F)(F)F)cc2CC(=O)N([C@H](C)CO)C[C@@H]1C,43*,-2,-32,-3,6,11
CCOC(=O)NC(=O)COC(=O)CNC(=O)c1ccc(OCC)c(OCC)c1,0,-8,·,-5,11,46*
O=C(c1cccs1)c1coc2ccc(O)c(CN3CCOCC3)c12,·,9,9,·,-4,65*
CCn1c(C)nc2cc(S(=O)(=O)C(F)(F)F)ccc21,·,·,-3,·,·,99*
COc1ccc(/C=C/C(=O)OCC(=O)NC2CCS(=O)(=O)C2)cc1 (centres undefined),·,-11,0,-3,·,-6
O=C(C1CC1)N1C[C@H]2[C@@H](c3ccccc31)[C@@H](CO)N2C(=O)c1cccc(F)c1,0,5,16,1,4,-2
COc1cccc(NC(=O)C2CCC(CNS(=O)(=O)c3cccc4cccnc34)CC2)c1 (centres undefined),0,-11,-3,-3,-26*,-7
C[C@H]1[C@@H](c2ccccc2)Oc2c(Cl)cccc2S(=O)(=O)N1C,·,-10,·,-2,-42,122*
CCN(C(=O)Nc1cccc(Cl)c1)c1ccccc1,·,-6,-3,-7,0,-6
C[C@H](CO)N1C[C@H](C)[C@H](CN(C)C(=O)[C@@H]2CCCN2C)OCc2ccccc2-c2c(n(C)c3ccccc23)C1=O,1,-9,12,3,0,28
CC(=O)Nc1ccc2c(c1)C(=O)N(C)[C@@H]1CC[C@@H](CC(=O)NCc3ccccc3Cl)O[C@@H]1CO2,0,13,9,0,4,-5
Cc1nc2ccccn2c1C(=O)CSc1ccccc1,·,-10,·,0,-37*,1
O=C(Nc1ccc(OCc2ccccc2)cc1)Nc1ccccc1C(=O)NCCCN1CCOCC1,1,-12,·,-4,-22*,-13
O=C(Nc1cc(F)ccc1F)N1[C@@H]2CNC[C@H]1C2c1ccc(-c2ccc(F)cc2)cc1 (some centres undefined),0,58*!,·,-1,-56,-27
COc1ccc(CN(C)C[C@H]2Oc3ccc(NS(=O)(=O)c4ccc(C)cc4)cc3C(=O)N([C@@H](C)CO)C[C@@H]2C)cc1,1,13,3,-8,-1,2
COc1ccc(-c2cc3cc(OC)c(OC)cc3cn2)cc1OC,·,-19,·,-2,0,7
COc1ccc(NC(=O)C2(c3ccc(NC(=O)c4ccc(OC)cc4)cc3)CCCC2)cc1,·,·,1,·,·,98*
CSc1ccccc1OCc1cc(C(=O)N[C@H]2CCCCNC2=O)no1,·,-19,2,1,-19*,36
Cc1cc(-c2nn(-c3ccccc3F)cc2CN2CCC(C(N)=O)CC2)c(C)s1,14,-12,·,7,6,-12
CCC(=O)Nc1ccc2c(c1)C(=O)N(C)C[C@@H](OC)[C@H](C)CN(Cc1ccccc1C(=O)O)[C@H](C)CO2,0,-2,10,-12,1,12
CN1CCN(c2ccc(NC(=O)c3ccc(Oc4ccccc4)cc3)cc2)CC1,0,13,-8,14,-8,50*
CC(C)NC(=O)Nc1cccc2c1O[C@H](CN(C)S(C)(=O)=O)[C@@H](C)CN(C)C2=O,·,·,·,·,-2,-10
Nc1cc(N2CCOCC2)c(Cl)cc1[N+](=O)[O-],2,-6,·,-2,-21*,1
SMILES,E-sel inducer,RAD52 anneal inh,RAD54 inh,AF4-AF9 inh,rRNA inh HTS,GSIS activator
CCOC(=O)c1ccc2ncc(C(=O)OCC)c(Nc3ccc(N4CCOCC4)cc3)c2c1,0,-3,·,26*,-11,13
COc1ccc(C[C@H]2CN3C(=NC[C@H]3Cc3ccccc3)N2CCNC(=O)c2ccc(C)c(Br)c2)cc1,·,·,13,·,·,·
C[C@@H]1CN([C@H](C)CO)C(=O)c2cc(NC(=O)CCCCCC(=O)Nc3ccccc3N)ccc2O[C@H]1CN(C)S(=O)(=O)c1cn(C)cn1,0,-3,·,-3,5,5
COc1cc(/C=C(\CC(=O)O)c2nc3ccccc3s2)cc(OC)c1O,·,-43,·,6,-28,5
CN1CCN(C(=O)C[C@@H]2C[C@@H]3c4cc(NC(=O)Nc5ccccc5)ccc4O[C@@H]3[C@H](CO)O2)CC1,0,·,2,·,4,6
O/N=C/c1ccc2cccc(OCc3ccccc3)c2n1,0,-17,1,-1,-29*,5
FC(F)Oc1ccc(NC(=S)Nc2ccc3cn[nH]c3c2)cc1,0,-9,13,?,-25*,-12
Cc1cc(N2CCCCC2)nc2ccc(NC(=O)c3ccc(Br)o3)cc12,·,·,9,·,·,·
COc1ccc(-c2ccc([C@@H]3[C@@H](CO)N4C(=O)CN(C(=O)c5ccccc5)C[C@H]34)cc2)cc1,0,-14,·,3,6,17
Cn1c(SCC(=O)N2CCCC2)nc2ccccc21,3,-3,·,1,8,2
CC(=O)Nc1ccc2c(c1)C(=O)N(C)[C@@H]1CC[C@H](CC(=O)NCc3ccccc3Cl)O[C@@H]1CO2,0,-6,4,-1,-3,-2
c1ccc(OCCSc2nnc3sc4ccccc4n23)cc1,·,-3,11,4,-41*,-7
CC(=O)NCCCC(=O)NN1C(=S)N(Cc2ccccc2)C(=O)C1CC(=O)Nc1cccc(C)c1 (centres undefined),·,-18,·,-1,-22*,-13
COc1cccc(CNC(=S)Nc2cc(C)ccc2C)c1,-1,-9,2,0,-26*,-4
COc1ccc([C@@H]2C=C(C(=O)N3CCCCC3)O[C@H](OCc3ccc(CO)cc3)C2)cc1,·,-65,-14,-3,·,·
